According to ChEMBL document CHEMBL1150609, “New furanoid diterpenes from Caesalpinia pulcherrima” (2002):

How the values were obtained:
Assay type in all cases: functional
[1] = system: Staphylococcus aureus; assay: Antimicrobial activity against Staphylococcus aureus UPCC 1143 assessed as antimicrobial index at 30 ug after 24 hrs
[2] = system: Candida albicans; assay: Antimicrobial activity against Candida albicans UPCC 2168 assessed as antimicrobial index at 30 ug after 48 hrs
[3] = system: Trichophyton mentagrophytes; assay: Antimicrobial activity against Trichophyton mentagrophytes UPCC 4193 assessed as antimicrobial index at 30 ug after 72 hrs
[4] = system: Aspergillus niger; assay: Antimicrobial activity against Aspergillus niger UPCC 3701 assessed as antimicrobial index at 30 ug after 48 hrs
[5] = system: Bacillus subtilis; assay: Antimicrobial activity against Bacillus subtilis UPCC 1149 assessed as antimicrobial index at 30 ug after 24 hrs
[6] = system: Trichophyton mentagrophytes; assay: Antimicrobial activity against Trichophyton mentagrophytes UPCC 4193 assessed as clearing zone at 30 ug after 72 hrs; settings: read-out: IZ
Method in brief: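 T. mentagrophytes was grown as a 5-day culture and suspended in 0.1% peptone water at about 6 × 10^8 cells/mL. A 0.1 mL aliquot was seeded into a potato dextrose agar overlay with three 10 mm wells, each dosed in 95% EtOH (70 µg test sample; 30 µg standard). Plates were incubated at 30 ± 1 °C for 72 h, and the clear inhibition zone was read in mm.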

[7] = system: Escherichia coli; assay: Antimicrobial activity against Escherichia coli UPCC 1195 assessed as antimicrobial index at 30 ug after 24 hrs
[8] = system: Pseudomonas aeruginosa; assay: Antimicrobial activity against Pseudomonas aeruginosa UPCC 1244 assessed as antimicrobial index at 30 ug after 24 hrs
[9] = system: Escherichia coli; assay: Antimicrobial activity against Escherichia coli UPCC 1195 assessed as clearing zone at 30 ug after 24 hrs; settings: read-out: IZ
Method in brief: (§1)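 Agar-well diffusion. 24 h cultures were suspended in 0.1% peptone water at about 6 × 10^8 cells/mL, and 0.1 mL was seeded into a nutrient agar overlay. Three 10 mm wells were cut per plate, each loaded with sample in 95% EtOH (70 µg test sample; 30 µg standard). Plates were incubated at 30 ± 1 °C for 24 h, and the clear inhibition zone was measured in mm.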

[10] = system: Candida albicans; assay: Antimicrobial activity against Candida albicans UPCC 2168 assessed as clearing zone at 30 ug after 48 hrs; settings: read-out: IZ
Method in brief: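 C. albicans was grown as a 24 h culture, suspended at about 6 × 10^8 cells/mL in 0.1% peptone water, and 0.1 mL was seeded into a glucose yeast peptone agar overlay. Three 10 mm wells per plate received sample in 95% EtOH (70 µg test sample; 30 µg standard). Plates were incubated at 30 ± 1 °C for 48 h, and the clear growth-inhibition zone was measured in mm.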

[11] = system: Staphylococcus aureus; assay: Antimicrobial activity against Staphylococcus aureus UPCC 1143 assessed as clearing zone at 30 ug after 24 hrs; settings: read-out: IZ; method in brief: as §1
[12] = system: Pseudomonas aeruginosa; assay: Antimicrobial activity against Pseudomonas aeruginosa UPCC 1244 assessed as clearing zone at 30 ug after 24 hrs; settings: read-out: IZ; method in brief: as §1
[13] = system: Bacillus subtilis; assay: Antimicrobial activity against Bacillus subtilis UPCC 1149 assessed as clearing zone at 30 ug after 24 hrs; settings: read-out: IZ; method in brief: as §1
[14] = system: Aspergillus niger; assay: Antimicrobial activity against Aspergillus niger UPCC 3701 assessed as clearing zone at 30 ug after 48 hrs; settings: read-out: IZ

Structure (SMILES) | Activity [1] | Activity [2] | Activity [3] | Activity [4] | Activity [5] | zone of inhibition at 30 µg/disc [6] | Activity [7] | Activity [8] | zone of inhibition at 30 µg/disc [9] | zone of inhibition at 30 µg/disc [10] | zone of inhibition at 30 µg/disc [11] | zone of inhibition at 30 µg/disc [12] | zone of inhibition at 30 µg/disc [13] | zone of inhibition at 30 µg/disc [14]
COc1cccc(OC)c1C(=O)OCc1ccccc1 | 0.2 | 0.4 | 0.4 | 0 | 0.3 | 14 mm | 0.2 | 0.3 | 12 mm | 14 mm | 12 mm | 13 mm | 13 mm | 
O=C(N[C@H](CO)[C@H](O)c1ccc([N+](=O)[O-])cc1)C(Cl)Cl [CHLORAMPHENICOL] | 1.8 |  |  |  | 2.5 |  | 1.4 | 0.2 | 24 mm |  | 28 mm | 12 mm | 35 mm | 
Clc1ccccc1C(c1ccccc1)(c1ccccc1)n1ccnc1 [CLOTRIMAZOLE] |  | 1 | 1.1 |  |  | 21 mm |  |  |  | 20 mm |  |  |  | 
C[C@@H]1C[C@@H]([C@H](O)CC2CC(=O)NC(=O)C2)C(=O)[C@@H](C)C1 [CYCLOHEXIMIDE] |  |  |  | 0.3 |  |  |  |  |  |  |  |  |  | 13 mm
C=C1c2ccoc2C[C@H]2[C@H]1C[C@@H](OC(=O)c1ccccc1)[C@@]1(O)C(C)(C)CCC[C@]21C [ISOVOUACAPENOL A] | 0.6 | 0.4 | 0.2 | 0 | 0.5 | 12 mm | 0.2 | 0.2 | 12 mm | 14 mm | 16 mm | 12 mm | 15 mm | 
CC1(C)CCC[C@]2(C)[C@H]3Cc4occc4[C@@](C)(O)[C@@H]3C[C@@H](OC(=O)c3ccccc3)[C@@]12O [ISOVOUACAPENOL B] | 0.4 | 0.4 | 0.3 | 0.2 | 0.4 | 13 mm | 0.2 | 0.4 | 12 mm | 14 mm | 14 mm | 14 mm | 14 mm | 12 mm
C[C@H]1c2ccoc2C[C@H]2[C@H]1[C@@H](O)[C@@H](OC(=O)c1ccccc1)[C@@]1(O)C(C)(C)CCC[C@]21C [ISOVOUACAPENOL C] | 0.6 | 0.3 | 0.3 | 0 | 0.5 | 13 mm | 0.2 | 0.2 | 12 mm | 13 mm | 16 mm | 12 mm | 15 mm | 
Cc1c2c(cc3occc13)[C@@]1(C)CCCC(C)(C)[C@]1(O)[C@H](OC(=O)c1ccccc1)C2 [ISOVOUACAPENOL D] | 0.2 | 0.2 | 0.2 | 0 | 0.2 | 12 mm | 0.2 | 0.2 | 12 mm | 12 mm | 12 mm | 12 mm | 12 mm | 
